Among the data in ChEMBL document CHEMBL1135786, “Anti-AIDS agents 49. Synthesis, anti-HIV, and anti-fusion activities of IC9564 analogues based on betulinic acid” (J Med Chem, 2002) are EC50 values, retold here.

Holding throughout (assay type): functional, organism-based
Assay [1] has as its system Human immunodeficiency virus 1. The assay is described as follows: Anti HIV-1 activity against the virus NL4-3 using fusion assay. The gist of the method: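 COS cells (10⁶) electroporated (950 µF, […]) with 2 µg vector expressing HIV-1 NL4-3 envelope, cultured 1 day. Then 10⁴ transfected cells mixed with 7 × 10⁴ MOLT-4 cells. Graded compound concentrations added, 24 h at 37 °C. Multinucleated syncytia counted microscopically over entire well; EC50 from syncytium inhibition.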

For assay [2], the system named is Human immunodeficiency virus 1. The experiment in a line: Anti HIV-1 activity against the virus NL4-3 using MAGI assay. The settings on record: Human immunodeficiency virus 1, MAGI. The gist of the method:
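HeLa-CD4/CCR5/β-gal indicator cells seeded at 10 000/well, grown 1 day in DMEM with G418 (500 µg/mL) and hygromycin (250 µg/mL). Infected with virus dilutions in presence of graded compound concentrations, 2 days at 37 °C. Fixed (1% formaldehyde, 0.2% glutaraldehyde), X-gal stained (0.4 mg/mL). Blue (Tat-expressing) cells counted; EC50 = concentration halving infected-cell number.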

Assay [3] concerns Human immunodeficiency virus 1. The experiment in a line: Anti HIV-1 activity against infected H9 lymphocyte cells. The settings on record: Human immunodeficiency virus 1, H9. The gist of the method: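 HIV-1 acutely infected H9 lymphocytes cultured with the test agent; EC50 (µM) reported.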

Usually EC50 stands for the concentration that produces a half-maximal response. Read a high EC50 as lower potency in that assay. For `C=C(C)[C@@H]1CC[C@]2(C(=O)NCCCCCCCC(=O)OC)CC[C@]3(C)[C@H](CC[C@@H]4[C@@]5(C)CC[C@H](OC(C)=O)C(C)(C)[C@@H]5CC[C@]43C)[C@@H]12`, the EC50 in assay [1] is over 31 µM; in assay [2] it was 29.1 µM.
For the molecule `C=C(C)[C@@H]1CC[C@]2(C(=O)N[C@@H](CC(C)C)C(=O)O)CC[C@]3(C)[C@H](CC[C@@H]4[C@@]5(C)CC[C@H](O)C(C)(C)[C@@H]5CC[C@]43C)[C@@H]12`, the figures for the half-maximal effective concentration (EC50) in assay [3] and in assay [1] were 3.22 µM and 5.48 µM, respectively.
In the case of `C=C(C)[C@@H]1CC[C@]2(C(=O)NCCC(=O)OC)CC[C@]3(C)[C@H](CC[C@@H]4[C@@]5(C)CC[C@H](OC(C)=O)C(C)(C)[C@@H]5CC[C@]43C)[C@@H]12`, the concentration giving a half-maximal response (EC50) is 21.4 µM in assay [1] and 26.7 µM in assay [2].
In the case of `C=C(C)[C@@H]1CC[C@]2(C(=O)NCCCCCCCCCCC(=O)O)CC[C@]3(C)[C@H](CC[C@@H]4[C@@]5(C)CC[C@H](O)C(C)(C)[C@@H]5CC[C@]43C)[C@@H]12`, the EC50 in assay [1] was found to be 0.31 µM; in assay [2], 0.7 µM.
The like results for `C=C(C)[C@@H]1CC[C@]2(C(=O)NCCC(=O)N[C@@H](CC(C)C)C(=O)OC)CC[C@]3(C)[C@H](CC[C@@H]4[C@@]5(C)CC[C@H](O)C(C)(C)[C@@H]5CC[C@]43C)[C@@H]12` were, in that order, 7.63 µM and over 38 µM.
As for `C=C(C)[C@@H]1CC[C@]2(C(=O)NCCCCCCCCCCC(=O)OC)CC[C@]3(C)[C@H](CC[C@@H]4[C@@]5(C)CC[C@H](OC(C)=O)C(C)(C)[C@@H]5CC[C@]43C)[C@@H]12`, the figures for the 50% effective concentration (EC50) in assay [1] and in assay [2] were over 29 µM and 10.2 µM, respectively.
The like results for `CC(=O)O[C@H]1CC[C@]2(C)[C@H]3CC[C@@H]4[C@H]5[C@H](C(C)C)CC[C@]5(C(=O)NCCCCCCCC(=O)N[C@@H](CC(C)C)[C@H](O)CC(=O)OCc5ccccc5)CC[C@@]4(C)[C@]3(C)CC[C@H]2C1(C)C` were, in that order, over 22 µM and over 28 µM.
On to `C=C(C)[C@@H]1CC[C@]2(C(=O)NCCCCCCCCCCC(=O)N[C@@H](CC(C)C)C(=O)OC)CC[C@]3(C)[C@H](CC[C@@H]4[C@@]5(C)CC[C@H](O)C(C)(C)[C@@H]5CC[C@]43C)[C@@H]12`, for which the 50% effective concentration (EC50) in assay [1] is over 26 µM; in assay [2] it was over 32 µM.
As for `C=C(C)[C@@H]1CC[C@]2(C(=O)NCCCCCCCCCCC(=O)N[C@@H](CC(C)C)C(=O)O)CC[C@]3(C)[C@H](CC[C@@H]4[C@@]5(C)CC[C@H](O)C(C)(C)[C@@H]5CC[C@]43C)[C@@H]12`, the EC50 in assay [1] was determined as 0.33 µM; in assay [2], 0.46 µM.
Consider `C=C(C)[C@@H]1CC[C@]2(C(=O)NCCCCCCCC(=O)N[C@@H](CC(C)C)C(=O)O)CC[C@]3(C)[C@H](CC[C@@H]4[C@@]5(C)CC[C@H](O)C(C)(C)[C@@H]5CC[C@]43C)[C@@H]12`, for which the concentration for a half-maximal effect (EC50) in assay [1] is 1.1 µM; in assay [2], 1.38 µM.
On the same counts, the results for `C=C(C)[C@@H]1CC[C@]2(C(=O)NCCCCCCCC(=O)N[C@@H](CC(C)C)C(=O)OC)CC[C@]3(C)[C@H](CC[C@@H]4[C@@]5(C)CC[C@H](O)C(C)(C)[C@@H]5CC[C@]43C)[C@@H]12` are 0.86 µM and 0.52 µM.
On the same counts, the results for `C=C(C)[C@@H]1CC[C@]2(C(=O)NCCC(=O)O)CC[C@]3(C)[C@H](CC[C@@H]4[C@@]5(C)CC[C@H](O)C(C)(C)[C@@H]5CC[C@]43C)[C@@H]12` are over 38 µM and over 47 µM.
Take `CC(C)C[C@H](NC(=O)CCCCCCCNC(=O)[C@]12CC[C@@H](C(C)C)[C@@H]1[C@H]1CC[C@@H]3[C@@]4(C)CC[C@H](O)C(C)(C)[C@@H]4CC[C@@]3(C)[C@]1(C)CC2)[C@H](O)CC(=O)O`: the EC50 in assay [1] came out at 0.4 µM; in assay [2], 0.33 µM.
As to `Cc1cn([C@H]2C[C@H](N=[N+]=[N-])[C@@H](CO)O2)c(=O)[nH]c1=O` [ZIDOVUDINE], the values for the EC50 in assay [1] and in assay [2] were over 75 µM and 0.075 µM, respectively.
The like results for `C=C(C)[C@@H]1CC[C@]2(C(=O)N[C@@H](CC(C)C)C(=O)OC)CC[C@]3(C)[C@H](CC[C@@H]4[C@@]5(C)CC[C@H](OC(C)=O)C(C)(C)[C@@H]5CC[C@]43C)[C@@H]12` were, in that order, over 32 µM and over 40 µM.
On the same counts, the results for `C=C(C)[C@@H]1CC[C@]2(C(=O)NCCCCCCCC(=O)N[C@@H](CC(C)C)[C@H](O)CC(=O)O)CC[C@]3(C)[C@H](CC[C@@H]4[C@@]5(C)CC[C@H](O)C(C)(C)[C@@H]5CC[C@]43C)[C@@H]12` are 0.66 µM and 0.4 µM.
Regarding `C=C(C)[C@@H]1CC[C@]2(C(=O)NCCC(=O)N[C@@H](CC(C)C)C(=O)O)CC[C@]3(C)[C@H](CC[C@@H]4[C@@]5(C)CC[C@H](O)C(C)(C)[C@@H]5CC[C@]43C)[C@@H]12`, the EC50 was over 31 µM in assay [1] and over 39 µM in assay [2].
